Test results as given in PMC3946497 (Molecular pharmaceutics, 2013).

Tests used:
Format in all cases: in vivo, mouse
[1] = tested on: athymic nude mice bearing U87MG glioma xenografts; settings: 60 min p.i.
[2] = tested on: athymic nude mice without tumors; assay: Metabolism study; settings: ~10 MBq via tail vein, n = 3, radio-HPLC
Method in brief: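 Tumour-free athymic nude mice (n = 3), ~10 MBq radiotracer i.v. Urine (manual void): mixed 1:1 with 50% acetonitrile, spun at 8,000 rpm, supernatant 0.20 µm-filtered. Feces: homogenised, suspended in 20% acetonitrile, vortexed ~5 min, spun, filtered. Filtrates analysed by C18 HPLC at 2.5 mL/min on a 0.05% TFA water/acetonitrile gradient (10% to 30% B over 20 min).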

[3] = tested on: athymic nude mice bearing U87MG human glioma xenografts; assay: Biodistribution in athymic nude mice bearing U87MG glioma xenografts; settings: average ± SD; for Brain uptake / Eyes uptake / Heart uptake / Intestine uptake / Kidney uptake / Liver uptake / Lungs uptake / Muscle uptake / Spleen uptake / Blood uptake / Tumor uptake: tail vein ~0.1 MBq; for Blood uptake: γ-counting; for Tumor uptake: U87MG glioma xenograft
Method in brief: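 Tumour model: female athymic nu/nu mice, 4–5 weeks old, inoculated s.c. in the shoulder flank with 5 × 10^6 U87MG cells and used 4 weeks later (tumours 0.1–0.5 g; mice 20–25 g). Dosing: ~0.1 MBq radiotracer (~2 ng conjugate) in filtered saline. Groups of 5–8 killed at 5, 30, 60 and 120 min by pentobarbital overdose. Blood and organs washed, blotted, weighed and γ-counted as %ID/g.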

[4] = tested on: athymic nude mice bearing U87MG human glioma xenografts; assay: SPECT/CT imaging with SPECT quantification of tumor uptake; settings: U87MG glioma xenograft; ~37 MBq via tail vein; imaging at 60 min p.i.
Method in brief: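 Imaging dose: ~37 MBq radiotracer (~0.8 µg conjugate) in 0.1 mL saline i.v.; mice imaged under isoflurane. SPECT: multi-pinhole collimator (0.6 mm), 75 projections per 30-min frame, 2 frames. CT: 45 kV, 500 µA, 2° intervals. Tumour ROIs drawn on CT; counts converted to activity via a standard curve from sources of known activity scanned the same way; expressed as %ID/cm3.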

[5] = co-injection of excess RGD2 (350 µg/mouse or 14 mg/kg), n = 6

For “[^99mTc(HYNIC-Galacto-RGD2)(tricine)(TPPTS)] (bicyclic or more) [^99mTc-Galacto-RGD2]”, the “Intestine uptake in the presence of RGD2” value [1, 5] was 1.82 ± 0.86 %ID/g, the “Lungs uptake in the presence of RGD2” value [1, 5] was 1.52 ± 0.27 %ID/g and the “Spleen uptake in the presence of RGD2” value [1, 5] was 0.65 ± 0.07 %ID/g. For the same substance, the “Tumor uptake with RGD2” value ([1]; co-injection of excess RGD2 (350 µg/mouse or 14 mg/kg), n = 6, average ± SD) was 1.48 ± 0.42 %ID/g, the “Reduction of liver uptake by co-injected excess RGD2” value ([1]; of its origin value) was 50% and the “Reduction of lung uptake by co-injected excess RGD2” value ([1]; of its origin value) was 50%. For the same substance, the “Remained intact in the feces” value ([2]; feces at 2 h p.i.) was “More than 90%”, the “Metabolites in the urine” value ([2]; urine at 30 min and 120 min p.i.) was “no metabolites detected” and the Tumor/Blood ratio ([3]; 5 min p.i., n = 5) was 9.43 ± 1.19. It also gave a Tumor/Kidney ratio ([3]; 5 min p.i., n = 5) of 0.52 ± 0.14, a Tumor/Liver ratio ([3]; 5 min p.i., n = 5) of 2.66 ± 0.51 and a Tumor/Lung ratio ([3]; 5 min p.i., n = 5) of 1.90 ± 0.21. It also gave a Tumor/Muscle ratio ([3]; 5 min p.i., n = 5) of 3.98 ± 0.75, a Brain uptake ([3]; 5 min p.i., n = 5) of 0.41 ± 0.10 %ID/g and an Eyes uptake ([3]; 5 min p.i., n = 5) of 1.54 ± 0.49 %ID/g. For the same substance, the Heart uptake ([3]; 5 min p.i., n = 5) was 2.36 ± 0.29 %ID/g, the Intestine uptake ([3]; 5 min p.i., n = 5) was 3.78 ± 0.52 %ID/g and the Kidney uptake ([3]; 5 min p.i., n = 5) was 18.75 ± 2.79 %ID/g. The Liver uptake ([3]; 5 min p.i., n = 5) was 4.00 ±1.10 %ID/g, the Lungs uptake ([3]; 5 min p.i., n = 5) was 5.41 ± 0.58 %ID/g and the Muscle uptake ([3]; 5 min p.i., n = 5) was 2.73 ± 0.89 %ID/g. For the same substance, the Spleen uptake ([3]; 5 min p.i., n = 5) was 2.97 ± 0.43 %ID/g, the Blood uptake ([3]; 5 min p.i., n = 5) was 1.10 ± 0.16 %ID/g and the Tumor/Blood ratio ([3]; 30 min p.i., n = 5) was 9.65 ± 2.03. The Tumor/Kidney ratio ([3]; 30 min p.i., n = 5) was 0.61 ±0.12, the Tumor/Liver ratio ([3]; 30 min p.i., n = 5) was 3.25 ± 0.85 and the Tumor/Lung ratio ([3]; 30 min p.i., n = 5) was 2.19 ± 0.75. It also gave a Tumor/Muscle ratio ([3]; 30 min p.i., n = 5) of 7.97 ± 2.53, a Brain uptake ([3]; 30 min p.i., n = 5) of 0.22 ± 0.06 %ID/g and an Eyes uptake ([3]; 30 min p.i., n = 5) of 1.20 ± 0.50 %ID/g. The Heart uptake ([3]; 30 min p.i., n = 5) was 1.65 ± 1.10 %ID/g, the Intestine uptake ([3]; 30 min p.i., n = 5) was 4.24 ± 1.54 %ID/g and the Kidney uptake ([3]; 30 min p.i., n = 5) was 13.13 ± 4.75 %ID/g. The Liver uptake ([3]; 30 min p.i., n = 5) was 2.82 ± 1.25 %ID/g, the Lungs uptake ([3]; 30 min p.i., n = 5) was 4.24 ± 1.71 %ID/g and the Muscle uptake ([3]; 30 min p.i., n = 5) was 1.10 ± 0.25 %ID/g. For the same substance, the Spleen uptake ([3]; 30 min p.i., n = 5) was 2.53 ± 0.85 %ID/g, the Blood uptake ([3]; 30 min p.i., n = 5) was 0.92 ± 0.33 %ID/g and the Tumor/Blood ratio ([3]; 60 min p.i., n = 8) was 15.94 ± 8.85. The Tumor/Kidney ratio ([3]; 60 min p.i., n = 8) was 0.79 ±0.40, the Tumor/Liver ratio ([3]; 60 min p.i., n = 8) was 3.05 ± 1.69 and the Tumor/Lung ratio ([3]; 60 min p.i., n = 8) was 2.73 ± 1.33. The Tumor/Muscle ratio ([3]; 60 min p.i., n = 8) was 9.40 ± 5.11, the Brain uptake ([3]; 60 min p.i., n = 8) was 0.35 ± 0.28 %ID/g and the Eyes uptake ([3]; 60 min p.i., n = 8) was 0.81 ± 0.39 %ID/g. The Heart uptake ([3]; 60 min p.i., n = 8) was 1.27 ± 0.61 %ID/g, the Intestine uptake ([3]; 60 min p.i., n = 8) was 5.45 ± 1.47 %ID/g and the Kidney uptake ([3]; 60 min p.i., n = 8) was 11.70 ± 4.06 %ID/g. For the same substance, the Liver uptake ([3]; 60 min p.i., n = 8) was 3.07 ± 2.14 %ID/g, the Lungs uptake ([3]; 60 min p.i., n = 8) was 2.93 ± 0.94 %ID/g and the Muscle uptake ([3]; 60 min p.i., n = 8) was 0.88 ± 0.34 %ID/g. For the same substance, the Spleen uptake ([3]; 60 min p.i., n = 8) was 1.99 ± 0.71 %ID/g, the Blood uptake ([3]; 60 min p.i., n = 8) was 0.56 ± 0.25 %ID/g and the Tumor/Blood ratio ([3]; 120 min p.i., n = 8) was 26.48 ± 8.71. For the same substance, the Tumor/Kidney ratio ([3]; 120 min p.i., n = 8) was 0.89 ±0.48, the Tumor/Liver ratio ([3]; 120 min p.i., n = 8) was 4.03 ± 2.04 and the Tumor/Lung ratio ([3]; 120 min p.i., n = 8) was 4.38 ± 1.34. The Tumor/Muscle ratio ([3]; 120 min p.i., n = 8) was 12.91 ± 4.95, the Brain uptake ([3]; 120 min p.i., n = 8) was 0.14 ± 0.12 %ID/g and the Eyes uptake ([3]; 120 min p.i., n = 8) was 0.52 ± 0.15 %ID/g. For the same substance, the Heart uptake ([3]; 120 min p.i., n = 8) was 0.56 ± 0.08 %ID/g, the Intestine uptake ([3]; 120 min p.i., n = 8) was 3.37 ± 1.32 %ID/g and the Kidney uptake ([3]; 120 min p.i., n = 8) was 6.04 ± 1.92 %ID/g. For the same substance, the Liver uptake ([3]; 120 min p.i., n = 8) was 1.54 ±0.43 %ID/g, the Lungs uptake ([3]; 120 min p.i., n = 8) was 1.31 ± 0.23 %ID/g and the Muscle uptake ([3]; 120 min p.i., n = 8) was 0.47 ± 0.12 %ID/g. It also gave a Spleen uptake ([3]; 120 min p.i., n = 8) of 1.46 ± 0.26 %ID/g, a Blood uptake ([3]; 120 min p.i., n = 8) of 0.22 ± 0.03 %ID/g and a Tumor uptake ([3]; 5 min p.i., n = 5) of 10.30 ± 1.67 %ID/g. For the same substance, the Tumor uptake ([3]; 30 min p.i., n = 5) was 8.37 ± 2.13 %ID/g, the Tumor uptake ([3]; 60 min p.i., n = 8) was 6.86 ± 1.33 %ID/g and the Tumor uptake ([3]; 120 min p.i., n = 8) was 5.61 ± 1.52 %ID/g. For the same substance, the “Tumor uptake on the basis of SPECT quantification” value [4] was ~ 8.5 %ID/cm^3.
